Mdm2 ligase inh: inhibitors of human Mdm2 E3 ubiquitin ligase; signal enhancement, % at 5 µM; Q00987; 210,000 tested, 0.11% active; cell-based MDM2 ubiquitination luciferase reporter, 2 h; 0 = plate control, 100 = twice control, blank-subtracted;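 active = signal enhancement of 30% or more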;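 also: luminescence tracks abundance of the self-degrading MDM2-luciferase fusion protein; higher signal means inhibition of MDM2 E3 ligase activity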
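Buffer or medium: Cells held in DMEM | Assay system: Stable mammalian line carrying autodegrading MDM2–luciferase fusion reporter | Quantity: 2000 cells/well | Times: 4 h settle plus 2 h compound, 37 °C | Doses: One concentration, 5 µM, with 0.2% DMSO | Technique: Luminescence with SteadyLite reagent, 15 min at room temperature | Benchmarks: Plate controls and plate blanks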
STAT1 activator: increases IFN-gamma driven STAT1 reporter signal. NIH 3T3 STAT1-luciferase reporter, luminescence; 100% = IFN-gamma alone, no compound. activation (% of control), % at 5.5 µM. 200,000 tested, 2.6% active. AID 932;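 active = activation above the screen-wide mean activation plus 3 SD, cut at about 130% in these data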
p97 ATPase inh: inhibitors of human p97 ATPase | P55072 | recombinant p97 ATPase, Kinase-Glo ATP luminescence, 3 h | inhibition, % at 8 µM | 220,000 tested, 0.42% active; in the data active = inhibition above about 15%
APP 5'UTR act: activates APP 5'UTR luciferase reporter | SH-SY5Y APP 5'UTR luciferase reporter, luminescence; zero percent = DMSO vehicle wells | activation, % at 2 µM | 190,000 tested, 1% active | AID 1276;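 active = activation above a set limit, based on mean plus 3 SD of controls, cut at about 140% in these data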
Wee1 degr inh: inhibitors of human Wee1 degradation. P30291. 220,000 tested, 1.2% active. AID 1321. HeLa Luc-Wee1K328M stability, luciferase luminescence; 100% = proteasome inhibitor MG132 effect. reporter increase, % at 5 µM;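 active = activation above the mean of all tested compounds plus 3 SD, set per screening run, cut at about 8.8% in these data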;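 also: cells exposed to compound for 20 h before luminescence read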
Target sequence (P30291 whole entry K328M): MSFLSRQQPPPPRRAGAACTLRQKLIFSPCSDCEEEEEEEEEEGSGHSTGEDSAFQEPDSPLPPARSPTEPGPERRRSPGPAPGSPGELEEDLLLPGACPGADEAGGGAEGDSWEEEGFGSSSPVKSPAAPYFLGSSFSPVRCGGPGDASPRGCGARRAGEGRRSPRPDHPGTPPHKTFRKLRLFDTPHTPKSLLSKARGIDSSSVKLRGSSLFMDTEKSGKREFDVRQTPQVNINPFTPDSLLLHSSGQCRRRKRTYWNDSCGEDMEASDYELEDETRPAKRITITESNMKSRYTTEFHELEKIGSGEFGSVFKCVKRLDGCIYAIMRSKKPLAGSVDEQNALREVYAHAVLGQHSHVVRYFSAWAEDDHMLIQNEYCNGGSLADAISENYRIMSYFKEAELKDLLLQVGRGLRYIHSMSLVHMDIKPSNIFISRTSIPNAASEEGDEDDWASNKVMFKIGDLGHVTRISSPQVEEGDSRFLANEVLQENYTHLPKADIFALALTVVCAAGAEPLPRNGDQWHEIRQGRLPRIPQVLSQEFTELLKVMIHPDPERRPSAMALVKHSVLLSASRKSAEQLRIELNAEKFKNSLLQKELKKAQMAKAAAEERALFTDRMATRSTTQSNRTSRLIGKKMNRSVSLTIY
NF-kB expr up: compounds increasing NF-kB expression in human neuronal cells. 190,000 tested, 1.6% active. fold change at 12.5 µM. NF-kB reporter expression; active compounds read high; in the data active = fold change above about 3.3
A number is an active result; 0 = inactive; - = no result shown. In the library only some 4.6% were active in any assay of this set; here they are far more common.

SMILES	Mdm2 ligase inh	STAT1 activator	p97 ATPase inh	APP 5'UTR act	Wee1 degr inh	NF-kB expr up
Cc1cccc(C)c1OCCNC(=O)C(=O)NCc1ccco1	0	0	0	0	0	0
O=C(CSc1nc(O)cc(=O)[nH]1)N1c2ccccc2CCc2ccccc21	-	-	0	-	0	-
Nc1ccc(Sc2cc(Cl)nc(N)n2)cc1	0	0	0	0	0	0
Cc1cc(C=C2C(=O)c3ccccc3C2=O)c(C)n1C	-	0	0	0	0	6.3
CC(C)[C@H](NC(=O)c1ccccc1Cl)C(=O)OCc1cc(=O)n2cc(Br)ccc2n1	0	0	0	0	0	0
Cc1cc(/C=C(\C#N)C(=O)NC2CC2)c(C)[nH]1	0	145	0	0	0	0
Nc1oc2ccccc2c(=O)c1C=O	0	0	0	0	0	0
COc1ccccc1C(=O)N/C(=C\c1ccc(Br)cc1)C(=O)NCC(=O)O	0	0	0	0	0	0
Oc1ccc(/C=N/Nc2nc(N3CCCC3)nc(N3CCCC3)n2)cc1O	0	132	0	0	0	0
CCc1cc(C(=O)NNC(=S)Nc2ccccc2C)cs1	0	0	0	0	0	4.28
CCC(=O)Nc1ccc(C(=O)OCc2ccccc2Cl)cc1	0	137	0	0	0	0
Cc1ccc(-c2nnc(Cc3ccc([N+](=O)[O-])cc3)o2)cc1	0	0	0	147.0	0	0
Cc1ccn2cc(C(=O)Nc3ccc4c(c3)OCCO4)nc2c1	0	149.9	0	142.9	0	0
C=CCn1c(SCC(=O)Nc2ccc(-c3nc4ccc(C)cc4s3)cc2)nnc1-c1ccncc1	0	130	0	160	0	0
CCOC(=S)SCc1cn2cccc(C)c2n1	0	0	0	0	0	3.8
Cc1nn(-c2ccccc2)c(Cl)c1/C=N/NC(=O)c1ccco1	0	141	0	0	0	0
O=C(O)CCC(=O)N(Cc1ccco1)C1CC(=O)N(c2ccccc2)C1=O (stereo not drawn)	0	-	0	-	0	-
Cc1c(NS(=O)(=O)c2cccc(C(=O)OCC(=O)N(C)C3CCCCC3)c2)c(=O)n(-c2ccccc2)n1C	0	0	0	0	0	0
O=C(Nc1ccc2c(c1)OCCO2)c1cccnc1	0	129.3	0	0	0	0
Cc1ccc(NC(=O)CC(NCC2CCCO2)C(=O)O)cc1C (stereo not drawn)	0	0	0	0	0	0
O=C(CSc1ccc2c(c1)OCCO2)Nc1ccc(Cl)cn1	0	0	0	0	11.0	0
CCC1CCCCN1CCCNC(=O)c1cc2c(=O)[nH]c3ccccc3c2n1C (stereo not drawn)	-	0	0	0	0	-
O=C(NC1C(=O)NNC1c1ccccc1)c1ccc(F)cc1 (stereo not drawn)	0	129	0	0	0	0
COc1ccc(Cl)cc1NC(=S)N1CCN(C(=O)c2ccco2)CC1	0	0	0	0	0	0
Cc1ccccc1NC(=O)Cn1c(CCC(=O)O)ccc1-c1cccs1	0	0	0	0	0	0
SMILES	Mdm2 ligase inh	STAT1 activator	p97 ATPase inh	APP 5'UTR act	Wee1 degr inh	NF-kB expr up
COC(=O)c1sccc1-n1cccc1C(=O)C(=O)Nc1ccc(F)cc1	0	0	0	0	0	0
O=C1NC(=S)N/C1=C/C=C/c1ccccc1	0	134	0	0	0	0
Fc1cccc2sc(Nc3nc4c(F)cccc4s3)nc12	0	0	0	0	0	0
COc1ccc2c(c1)NC(c1cc(Cl)cc(Cl)c1O)c1cccn1-2 (stereo not drawn)	0	0	0	0	0	3.7
c1ccc(-n2cnc3cc(NCc4ccccn4)ccc32)cc1	0	131	0	0	0	0
COc1cccc(CCc2nnc(CCC(=O)NC(C)c3c(C)nn(C)c3C)o2)c1 (stereo not drawn)	0	0	0	0	0	0
NNc1nc2c(-c3ccc(F)cc3)nnn2c2ccccc12	0	141	0	0	0	0
CCOc1ccc(-c2n[nH]c(C(=O)NN)c2C)cc1	0	128.7	0	0	0	0
Clc1ccccc1-c1nnc(-c2ccccc2Cl)o1	0	0	0	0	0	3.4
O=C(Nc1ccc(S(=O)(=O)Nc2ncccn2)cc1)c1cccc(S(=O)(=O)N2CCCC2)c1	-	-	0	-	0	-
O=C(Nc1ccccc1)OCCOc1ccccc1	0	132	0	0	0	4.5
CN1CCN(C(=S)SCC(=O)Nc2nc(-c3ccccc3)c(-c3ccccc3)o2)CC1	0	0	0	0	0	0
Cc1cc(C(=O)Cn2nnc3ccccc3c2=O)c(C)n1Cc1cccs1	0	0	0	223	0	0
Fc1ccc(Nc2ccnc(Nc3ccc(F)cc3)n2)cc1	0	137	0	0	0	0
Cc1ccccc1-c1nnc(-c2ccccc2)o1	0	131	0	138	0	4.2
Cc1c(C(=O)N2CCOCC2)cc(C(C)(C)C)n1-c1ccccc1	0	-	0	-	0	-
Fc1c(F)c(F)c(/C=N/NC(=S)Nc2cccnc2)c(F)c1F	0	0	0	0	0	0
COc1ccc2oc3ccc(OC)cc3c(=O)c2c1	0	143.8	0	0	0	0
CCc1ccc(N(C(=O)c2csnn2)C(C(=O)NC(C)(C)C)c2cccnc2)cc1 (stereo not drawn)	0	0	0	0	0	0
CC(C)c1ccc(OCc2nc(-c3ccccn3)no2)c(Br)c1	0	137.5	0	181.7	0	5.41
Cn1c(=O)c2ncn(CC(=O)N=Nc3c(O)[nH]c4ccccc34)c2n(C)c1=O	0	0	0	0	0	0
CCCCCOC(=O)CSc1nc2c(c(=O)[nH]c(=O)n2C)n1CCc1ccccc1	0	0	0	0	9.9	0
Cc1ccc(C(=O)CSc2nnc(-c3snnc3C)n2C2CC2)cc1	0	-	0	-	0	-
c1cn2cc(CSC3CCCCC3)nc2s1	0	133.7	0	0	0	0
COCCNC(=O)CSC1=N/C(=C/c2ccc(Cl)c(Cl)c2)C(=O)N1c1ccccc1F	0	0	0	0	0	0
SMILES	Mdm2 ligase inh	STAT1 activator	p97 ATPase inh	APP 5'UTR act	Wee1 degr inh	NF-kB expr up
O=C(CCS(=O)(=O)c1cccs1)NC1CCCCCC1	0	130	0	0	0	0
CN(C)CCn1c(N)nc2ccccc21	0	-	0	-	0	-
O=C(c1cc[n+]([O-])cc1)N1CCc2c([nH]c3ccccc23)C1c1ccccc1Cl (stereo not drawn)	0	0	0	0	0	0
COc1ccc(-n2nc3ccccc3n2)cc1	0	0	0	0	0	0
Clc1cccc(Cl)c1Cn1ccc(C2CC2)n1	0	0	0	0	0	0
Cc1oc(-c2ccccc2F)nc1CS(=O)(=O)CC(=O)NCc1ccco1	0	0	0	0	9.2	0

Screening results (PubChem BioAssay)
